In ChEMBL document CHEMBL3272255, “Substituted alpah-methylbenzyl and tricyclic arylalkyl lactamimides as inhibitors of blood platelet aggregation” (J Med Chem, 1976):

Columns and labels:
[1] = Antiplatelet activity in human platelet rich plasma assessed as inhibition of ADP-induced platelet aggregation at 10 ug/ml after 20 mins by aggregometric analysis relative to control; type: functional
Procedure, shortened: (§1)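 Human blood came from fasting donors who had taken no drugs for 5 days. It was citrated 1:9 with 3.8% sodium citrate. PRP was prepared at 100g for 10 min and PPP at 1500g for 15 min, and PRP was diluted with autologous PPP to 400000 platelets/mm³. Compound or saline control was incubated 20 min at 37°, then ADP was added at 2 μg/ml final. Percent inhibition was calculated from maximal ΔT, test vs control.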

[2] = Antiplatelet activity in human platelet rich plasma assessed as inhibition of ADP-induced platelet aggregation at 100 ug/ml after 20 mins by aggregometric analysis relative to control; type: functional; procedure, shortened: as §1
[3] = Antiplatelet activity in human platelet rich plasma assessed as inhibition of ADP-induced platelet aggregation at 30 ug/ml after 20 mins by aggregometric analysis relative to control; type: functional; procedure, shortened: as §1
[4] = Antiplatelet activity in human platelet rich plasma assessed as platelet factor-3 release at 300 ug/ml after 20 mins relative to control
[5] = Antiplatelet activity in human platelet rich plasma assessed as inhibition of platelet factor-3 release at 100 ug/ml after 20 mins relative to control; type: functional
Procedure, shortened: (§2)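 Test compound solution was incubated in human citrated PRP at 37° for 20 min. PF3 activity was then measured by a modified Stypven test, with plasma diluted 1:10.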

Cavia porcellus [6] = experiment: Antiplatelet activity in guinea pig assessed as inhibition of 0.8 ug/ml ADP-induced platelet aggregation measured as area between aggregation curve and baseline transmittance at 30 mg/kg, po for 4 days measured at 2 hrs post last dose by aggregometric analysis relative to control; type: functional
Procedure, shortened: (§3)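 Guinea pigs were dosed by stomach tube at the stated dose daily for 4 days, with an untreated control group kept in parallel. Blood was taken by heart puncture 2 h after the last dose, and citrated PRP was isolated and adjusted. ADP was added in vitro. Total response was the area between the aggregation curve and baseline transmittance over 5 min, measured by planimeter. Percent inhibition came from group-average total response, treated vs control.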

Cavia porcellus [7] = experiment: Antiplatelet activity in guinea pig assessed as inhibition of 0.8 ug/ml ADP-induced platelet aggregation measured as change in light transmittance at 30 mg/kg, po for 4 days measured at 2 hrs post last dose by aggregometric analysis relative to control; type: functional
Procedure, shortened: (§4)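 Dosing was oral by stomach tube for 4 days, alongside an untreated control group. Blood was drawn by heart puncture 2 h after the final dose, then citrated PRP was isolated and adjusted for aggregometry. ADP was added in vitro at the stated concentration. The read-out was the maximum increase in light transmittance (ΔT); group means were compared, treated vs control.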

Cavia porcellus [8] = experiment: Antiplatelet activity in guinea pig assessed as inhibition of 0.45 ug/ml ADP-induced platelet aggregation measured as change in light transmittance at 30 mg/kg, po for 4 days measured at 2 hrs post last dose by aggregometric analysis relative to control; type: functional; procedure, shortened: as §4
Cavia porcellus [9] = experiment: Antiplatelet activity in guinea pig assessed as inhibition of 0.45 ug/ml ADP-induced platelet aggregation measured as area between aggregation curve and baseline transmittance at 30 mg/kg, po for 4 days measured at 2 hrs post last dose by aggregometric analysis relative to control; type: functional; procedure, shortened: as §3
Cavia porcellus [10] = experiment: Antiplatelet activity in guinea pig assessed as 0.45 ug/ml ADP-induced platelet aggregation measured as change in light transmittance at 100 mg/kg, po for 4 days measured at 2 hrs post last dose by aggregometric analysis
Cavia porcellus [11] = experiment: Antiplatelet activity in guinea pig assessed as inhibition of 0.45 ug/ml ADP-induced platelet aggregation measured as area between aggregation curve and baseline transmittance at 100 mg/kg, po for 4 days measured at 2 hrs post last dose by aggregometric analysis relative to control; type: functional; procedure, shortened: as §3
Cavia porcellus [12] = experiment: Antiplatelet activity in guinea pig assessed as inhibition of 0.8 ug/ml ADP-induced platelet aggregation measured as area between aggregation curve and baseline transmittance at 100 mg/kg, po for 4 days measured at 2 hrs post last dose by aggregometric analysis relative to control; type: functional; procedure, shortened: as §3
Cavia porcellus [13] = experiment: Antiplatelet activity in guinea pig assessed as inhibition of 0.8 ug/ml ADP-induced platelet aggregation measured as change in light transmittance at 100 mg/kg, po for 4 days measured at 2 hrs post last dose by aggregometric analysis relative to control; type: functional; procedure, shortened: as §4
[14] = Antiplatelet activity in human platelet rich plasma assessed as inhibition of platelet factor-3 release at 30 ug/ml after 20 mins relative to control; type: functional; procedure, shortened: as §2
Cavia porcellus [15] = experiment: Toxicity in guinea pig assessed as mortality at 300 mg/kg, po measured after third dose; type: organism-based; parameters: dose 300 mg/kg, route oral; settings: in vivo

SMILES	inhibition at 10 µg/mL [1] [%]	inhibition at 100 µg/mL [2] [%]	inhibition at 30 µg/mL [3] [%]	%max [4] [%]	%max [5] [%]	other results
CC(/N=C1\CCCCCN1)c1cc(C(C)(C)C)cc2c1CCC2(C)C (stereo not drawn)	0	100	22			
CC(/N=C1\CCCCCN1)c1ccc(C2CCCCC2)cc1.Cl (stereo not drawn)	9	100	31	0.62	0.004	
CC(/N=C1\CCCN1C)c1ccc(CCc2ccccc2)cc1 (stereo not drawn)		100	29			
CC(/N=C1\CCCCCN1)c1ccc2c(ccc3ccccc32)c1.Cl (stereo not drawn)	4	100	43	2.6	0.06	
CC(/N=C1\CCCCCN1)c1ccc(C=C2c3ccccc3-c3ccccc32)cc1.Cl (stereo not drawn)	6	100	38	0.42	0.02	
CC(/N=C1\CCCCCN1)c1ccc2c(c1)Cc1ccccc1-2.Cl (stereo not drawn)	0	100	43	1.5	0.06	
CC(/N=C1\CCCCCN1)c1ccc(C=C(c2ccccc2)c2ccccc2)cc1.Cl (stereo not drawn)	0	100	21	2.3	0.23	
CC(/N=C1\CCCN1)c1ccc2oc3ccccc3c2c1 (stereo not drawn)	10	100	42			
CC(/N=C1\CCCCCN1)c1ccc(Oc2ccccc2)cc1.Cl (stereo not drawn)	15	100	25	0.26	0.01	inhibition in vivo at 30 mg/kg (Cavia porcellus [6]): 38%; ΔT % at 30 mg/kg (Cavia porcellus [7]): 42.2%; ΔT % at 30 mg/kg (Cavia porcellus [8]): 24.4%; inhibition in vivo at 30 mg/kg (Cavia porcellus [9]): 53%; ΔT % at 100 mg/kg (Cavia porcellus [10]): 17.7%; inhibition in vivo at 100 mg/kg (Cavia porcellus [11]): 29%; inhibition in vivo at 100 mg/kg (Cavia porcellus [12]): 8%; ΔT % at 100 mg/kg (Cavia porcellus [13]): 49%
CC(/N=C1\CCCCCN1)c1ccccc1OCCc1ccccc1 (stereo not drawn)	11	81	30			
CCN(CC)CCN(CC(O)c1ccccc1)c1cc(Cl)ccc1Cl (stereo not drawn)		62	10	0.52	0.1	
CC(/N=C1\CCCN1)c1cccc(OCCCCOc2ccccc2)c1 (stereo not drawn)	0	100	16			
Cc1cc2c(cc1C(C)/N=C1\CCCCCN1)C(C)(C)CCC2(C)C (stereo not drawn)		77				
CC(/N=C1\CCCCCN1)c1ccc2oc3ccccc3c2c1 (stereo not drawn)		67				
O=C(CO)OC(CC1CCCCN1)c1ccc(C=C2c3ccccc3-c3ccccc32)cc1 (stereo not drawn)	1	99	28	0.747	0.162	%max [14]: 0.003%
CCCCCCCCCCCCCc1ccc(C(C)/N=C2\CCCCCN2)cc1 (stereo not drawn)	16	100	33			
CCCCCCCCCCCCOc1ccc(C(C)/N=C2\CCCCCN2)cc1 (stereo not drawn)		64				
CC(/N=C1/CCCCCN1)c1cccc2ccccc12.Cl (stereo not drawn)	0	70	46	0.037	0.003	inhibition in vivo at 30 mg/kg (Cavia porcellus [6]): 0%; ΔT % at 30 mg/kg (Cavia porcellus [7]): 29%; Activity (Cavia porcellus [15]): Toxic; ΔT % at 30 mg/kg (Cavia porcellus [8]): 7%; inhibition in vivo at 30 mg/kg (Cavia porcellus [9]): 33%; ΔT % at 100 mg/kg (Cavia porcellus [10]): 7.1%; inhibition in vivo at 100 mg/kg (Cavia porcellus [11]): 0%; inhibition in vivo at 100 mg/kg (Cavia porcellus [12]): 0%; ΔT % at 100 mg/kg (Cavia porcellus [13]): 21.6%
CC(/N=C1\CCCCCN1)c1ccc2sc3ccccc3c2c1.Cl (stereo not drawn)	2	100	52	0.18	0.013	inhibition in vivo at 30 mg/kg (Cavia porcellus [6]): 3%; ΔT % at 30 mg/kg (Cavia porcellus [7]): 43.6%; ΔT % at 30 mg/kg (Cavia porcellus [8]): 20.4%; inhibition in vivo at 30 mg/kg (Cavia porcellus [9]): 0%; ΔT % at 100 mg/kg (Cavia porcellus [10]): 32%; inhibition in vivo at 100 mg/kg (Cavia porcellus [11]): 0%; inhibition in vivo at 100 mg/kg (Cavia porcellus [12]): 0%; ΔT % at 100 mg/kg (Cavia porcellus [13]): 53.6%
CC(/N=C1\CCCCCN1)c1ccc(OCCCc2ccccc2)cc1 (stereo not drawn)		74				
CC(/N=C1\CCCCCN1)c1ccc(OCCCOc2ccccc2)cc1 (stereo not drawn)	0	100	14			
CC(/N=C1\CCCCCN1)c1ccc(-c2ccccc2)cc1.Cl (stereo not drawn)	0	100	44	0.76	0.04	
CC(/N=C1\CCCCCCCN1)c1ccc2c(c1)Cc1ccccc1-2 (stereo not drawn)	6	100	62			
CC(/N=C1\CCCCCN1)c1ccc(CCc2ccccc2)cc1.Cl (stereo not drawn)	8	78	37	0.91	0.013	%max [14]: 0%
